This is an account of results in publication PMC3716464 (Angewandte Chemie (International ed. in English), 2009).

Structures are written as SMILES.

The test concerns b(h)CAII. Briefly: dot blot detection of b. The class given is binding, bovine; human. The note with it: biligand in 0.1% serum, compared with triligand in 10% porcine serum. In outline:
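Dot blot with the test peptide as capture agent for b(h)CAII in 10% porcine serum, varying protein amount to find the detection limit. For comparison, the biligand anchor served as capture agent in 0.1% serum.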

Regarding `C#CC[C@@H](N)C(=O)N[C@H](CCCCN)C(=O)N[C@H](Cc1c[nH]c2ccccc12)C(=O)N[C@H](CC(C)C)C(=O)N[C@H](Cc1c[nH]c2ccccc12)C(=O)NCC(=O)N[C@H](CC(C)C)C(=O)N[C@@H](CCCCn1cc(C[C@@H](NC(=O)[C@@H](CCCCN)NC(=O)[C@@H](Cc2ccccc2)NC(=O)[C@@H](Cc2c[nH]c3ccccc23)NC(=O)[C@@H](CC(C)C)NC(=O)[C@@H](CCCCN)NC(=O)[C@H](N)CC(C)C)C(N)=O)nn1)C(N)=O` [(D-Pra)-kwlwGl-Tz1-kfwlkl], the “reduction in sensitivity (biligand anchor as capture agent versus triligand)” value was “more than 10 fold”.
